Data: ChEMBL document CHEMBL1140884, “Oligodeoxyribonucleotide-based antagonists for Toll-like receptors 7 and 9” (2009)
Activity calls are given as the source filed them. The calls are words filed in the database; no cut-off is given here.

Key:
Mus musculus [1] = assay: Inhibition of 5'-TCTGACRTTCT-X-TCTTRCAGTCT-3'-induced IL6 production in C57BL/6 mouse treated 72 hrs before induction at 10 mg/kg, sc; assay type: functional; conditions: C57BL/6, sc, route subcutaneous
Procedure, shortened: (§1)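 Female C57BL/6 mice (n=3) received antagonist 10 mg/kg sc in the right flank. After 72 h, TLR9 agonist 0.25 mg/kg sc was given in the left flank. Serum was taken 2 h after agonist and cytokines/chemokines were measured by Luminex multiplex assay. Representative of at least three experiments.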

[2] = biological target: T1, Toll-like receptor 9 (Mus musculus) (UniProt Q9EQU3); assay: Antagonist activity at TLR9 in mouse J774 cells assessed as inhibition of 5'-TCTGACRTTCT-X-TCTTRCAGTCT-3'-induced NF-kappaB activation pretreated for 1 hr in presence of increasing levels of 5'-TCTGACRTTCT-X-TCTTRCAGTCT-3'; assay type: functional, cell-based
T1 sequence (whole entry): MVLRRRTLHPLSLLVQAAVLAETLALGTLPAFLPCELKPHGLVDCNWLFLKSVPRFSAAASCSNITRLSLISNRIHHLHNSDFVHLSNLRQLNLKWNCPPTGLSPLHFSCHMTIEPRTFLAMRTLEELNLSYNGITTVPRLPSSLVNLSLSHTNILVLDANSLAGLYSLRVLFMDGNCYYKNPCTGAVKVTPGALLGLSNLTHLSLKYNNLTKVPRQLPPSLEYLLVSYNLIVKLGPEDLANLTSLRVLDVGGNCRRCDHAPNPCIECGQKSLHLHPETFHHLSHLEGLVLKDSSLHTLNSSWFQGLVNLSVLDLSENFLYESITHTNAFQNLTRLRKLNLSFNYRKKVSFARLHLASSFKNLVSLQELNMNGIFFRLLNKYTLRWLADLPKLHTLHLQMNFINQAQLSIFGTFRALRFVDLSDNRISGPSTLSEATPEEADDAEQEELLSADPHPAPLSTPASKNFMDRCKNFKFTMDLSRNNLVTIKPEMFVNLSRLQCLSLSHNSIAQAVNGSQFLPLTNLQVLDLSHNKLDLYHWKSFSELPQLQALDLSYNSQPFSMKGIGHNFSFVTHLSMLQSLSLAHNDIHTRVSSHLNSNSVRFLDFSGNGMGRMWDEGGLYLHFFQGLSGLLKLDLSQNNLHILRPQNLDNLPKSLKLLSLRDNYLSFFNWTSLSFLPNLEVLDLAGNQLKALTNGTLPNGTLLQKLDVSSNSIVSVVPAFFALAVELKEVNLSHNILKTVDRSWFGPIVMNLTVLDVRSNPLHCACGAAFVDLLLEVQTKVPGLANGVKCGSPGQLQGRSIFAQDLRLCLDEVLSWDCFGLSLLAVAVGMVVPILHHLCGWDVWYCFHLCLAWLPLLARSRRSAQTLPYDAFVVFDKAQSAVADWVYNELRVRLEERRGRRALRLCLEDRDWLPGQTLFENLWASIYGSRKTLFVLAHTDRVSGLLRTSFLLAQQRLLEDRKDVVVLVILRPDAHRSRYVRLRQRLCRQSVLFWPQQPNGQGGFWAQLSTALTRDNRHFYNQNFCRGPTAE
Procedure, shortened: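 Reversibility test: J774 cells were stimulated with varying doses of TLR9 agonist, with or without a fixed 10 µg/mL antagonist, for 1 h. Nuclear extracts were analysed for NF-κB by EMSA.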

Mus musculus [3] = assay: Inhibition of 5'-TCTGACRTTCT-X-TCTTRCAGTCT-3'-induced IP10 production in C57BL/6 mouse treated 72 hrs before induction at 10 mg/kg, sc; assay type: functional; conditions: C57BL/6, sc, route subcutaneous; procedure, shortened: as §1
Mus musculus [4] = assay: Inhibition of 5'-UGCUGUUCUG-X-GUCUUGUCGU-5'-induced IL10 production in C57BL/6 mouse treated 72 hrs before induction at 10 mg/kg, sc; assay type: functional; conditions: C57BL/6, sc, route subcutaneous
Procedure, shortened: (§2)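 Female C57BL/6 mice, 6-8 weeks, n = 3, given antagonist 10 mg/kg sc in the right flank. After 72 h, agonist given sc in the left flank: TLR7/8 RNA agonist at 50 mg/kg or TLR9 agonist at 0.25 mg/kg. Serum collected 2 h after agonist by retro-orbital bleeding; cytokines/chemokines by mouse 20-plex Luminex bead assay.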

Mus musculus [5] = assay: Inhibition of 5'-UGCUGUUCUG-X-GUCUUGUCGU-5'-induced MIG production in C57BL/6 mouse treated 72 hrs before induction at 10 mg/kg, sc; assay type: functional; conditions: C57BL/6, sc, route subcutaneous; procedure, shortened: as §2
[6] = biological target: T1, Toll-like receptor 9 (Mus musculus); assay: Antagonist activity at TLR9 in mouse J774 cells assessed as inhibition of 5'-TCTGACRTTCT-X-TCTTRCAGTCT-3'-induced NF-kappaB activation pretreated for 30 mins; assay type: functional, cell-based
Procedure, shortened: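 J774 cells received antagonist at 5, 10 or 20 µg/mL either 30 min before, together with, or 30 min after TLR9 agonist (1 µg/mL). Nuclear extracts were prepared 1 h after agonist addition and NF-κB was assessed by EMSA.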

Mus musculus [7] = assay: Inhibition of 5'-UGCUGUUCUG-X-GUCUUGUCGU-5'-induced IP10 production in C57BL/6 mouse treated 72 hrs before induction at 10 mg/kg, sc; assay type: functional; conditions: C57BL/6, sc, route subcutaneous; procedure, shortened: as §2
[8] = biological target: T1, Toll-like receptor 9 (Mus musculus); assay: Antagonist activity at TLR9 in mouse J774 cells assessed as inhibition of 5'-TCTGACRTTCT-X-TCTTRCAGTCT-3'-induced NF-kappaB activation pretreated for 1 hr; assay type: functional, cell-based
Procedure, shortened: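 J774 cells at 5×10^6 cells/well were preincubated with antagonist for 1 h. Agonist was then added: TLR9 agonist 1 µg/mL, an RNA-based TLR7/8 agonist, or LPS 100 ng/mL. Antagonist was used at 5–40 µg/mL or at the indicated agonist ratios. Nuclear extracts were taken 1 h after agonist and analysed by EMSA.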

Mus musculus [9] = assay: Inhibition of 5'-TCTGACRTTCT-X-TCTTRCAGTCT-3'-induced MCP1 production in C57BL/6 mouse treated 72 hrs before induction at 10 mg/kg, sc; assay type: functional; conditions: C57BL/6, sc, route subcutaneous; procedure, shortened: as §1
Mus musculus [10] = assay: Inhibition of 5'-TCTGACRTTCT-X-TCTTRCAGTCT-3'-induced MIG production in C57BL/6 mouse treated 72 hrs before induction at 10 mg/kg, sc; assay type: functional; conditions: C57BL/6, sc, route subcutaneous; procedure, shortened: as §1
B = assay: Inhibition of 5'-TCTGTCRTTCT-X-TCTTRCTGTCT-5'-induced IL6 secretion in MRL/lpr mouse splenic B cells after 24 hrs by ELISA; assay type: functional, cell-based
Procedure, shortened: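 Splenic B cells from MRL/lpr mice, purified by B-cell isolation kit (>95% B220+), cultured at 5×10^5 cells/200 μL in RPMI-1640 with 10% FBS and penicillin/streptomycin; stimulated with 1 μg/mL TLR9 agonist with or without antagonist at 0.3, 1 or 3 μg/mL, or antagonist 3 μg/mL alone. Supernatants taken at 24 h; IL-6 by sandwich ELISA.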

Mus musculus [11] = assay: Inhibition of 5'-TCTGACRTTCT-X-TCTTRCAGTCT-3'-induced IL12 production in C57BL/6 mouse pretreated before up to 48 hrs of induction at 10 mg/kg, sc; assay type: functional, organism-based; parameters: dose 10 mg/kg
Procedure, shortened: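 C57BL/6 mice received antagonist or control 10 mg/kg sc, either with TLR9 agonist 0.25 mg/kg sc or up to 48 h before it. Serum IL-12 was measured 2 h after agonist. Two or three independent experiments; mean ± SEM, Student's t test versus PBS.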

Activity [2]: inactive | Activity [6]: Active | Activity [8]: Dose-dependent effect
Compound: CO[C@@H]1[C@H](OP(=O)(S)OC[C@H]2O[C@@H](n3ccc(N)nc3=O)C[C@@H]2OP(=O)(S)OC[C@H]2O[C@@H](n3ccc4c(=O)[nH]c(N)nc43)C[C@@H]2OP(=O)(S)OC[C@H]2O[C@@H](n3cc(C)c(=O)[nH]c3=O)C[C@@H]2OP(=O)(S)OC[C@H]2O[C@@H](n3cc(C)c(=O)[nH]c3=O)C[C@@H]2OP(=O)(S)OC[C@H]2O[C@@H](n3ccc(N)nc3=O)C[C@@H]2OP(=O)(S)OC[C@H]2O[C@@H](n3cc(C)c(=O)[nH]c3=O)C[C@@H]2OP(=O)(S)OC[C@H]2O[C@@H](n3ccc(N)nc3=O)C[C@@H]2OP(=O)(S)OC[C@H]2O[C@@H](n3cc(C)c(=O)[nH]c3=O)C[C@@H]2OP(=O)(S)OC[C@H]2O[C@@H](n3cnc4c(=O)[nH]c(N)nc43)C[C@@H]2OP(=O)(S)OC[C@H]2O[C@@H](n3cc(C)c(=O)[nH]c3=O)C[C@@H]2O)[C@@H](COP(=O)(S)O[C@H]2[C@@H](OC)[C@H](n3cnc4c(=O)[nH]c(N)nc43)O[C@@H]2COP(=O)(S)O[C@H]2C[C@H](n3cc(C)c(=O)[nH]c3=O)O[C@@H]2COP(=O)(S)O[C@H]2C[C@H](n3ccc(N)nc3=O)O[C@@H]2COP(=O)(S)O[C@H]2C[C@H](n3cc(C)c(=O)[nH]c3=O)O[C@@H]2COP(=O)(S)O[C@H]2C[C@H](n3cnc4c(N)ncnc43)O[C@@H]2COP(=O)(S)O[C@H]2C[C@H](n3cc(C)c(=O)[nH]c3=O)O[C@@H]2COP(=O)(S)O[C@@H]2C[C@@H](n3ccc(N)nc3=O)O[C@H]2CO)O[C@H]1n1cnc2c(N)ncnc21 (some centres not stated)
inhibition in vivo at 10 mg/kg (Mus musculus [1]): ≥ 50% | inhibition in vivo at 10 mg/kg (Mus musculus [3]): ≥ 50% | inhibition in vivo at 10 mg/kg (Mus musculus [4]): ≥ 50% | inhibition in vivo at 10 mg/kg (Mus musculus [5]): ≥ 50% | inhibition in vivo at 10 mg/kg (Mus musculus [7]): ≥ 50% | inhibition in vivo at 10 mg/kg (Mus musculus [9]): ≥ 50% | inhibition in vivo at 10 mg/kg (Mus musculus [10]): ≥ 50% | Activity (B): Dose-dependent effect | Activity (Mus musculus [11]): Active
